The record followed here is PMC10262665 (Science (New York, N.Y.), 2023).

Molecules are shown by their SMILES.

In general, Kd refers to a measure of binding affinity in units of concentration. For orientation: IC50 means the concentration that gives 50% inhibition.

In assay [1] the target is T1, FBP2 (Homo sapiens, UniProt O00757).
T1 sequence (O00757 1-339): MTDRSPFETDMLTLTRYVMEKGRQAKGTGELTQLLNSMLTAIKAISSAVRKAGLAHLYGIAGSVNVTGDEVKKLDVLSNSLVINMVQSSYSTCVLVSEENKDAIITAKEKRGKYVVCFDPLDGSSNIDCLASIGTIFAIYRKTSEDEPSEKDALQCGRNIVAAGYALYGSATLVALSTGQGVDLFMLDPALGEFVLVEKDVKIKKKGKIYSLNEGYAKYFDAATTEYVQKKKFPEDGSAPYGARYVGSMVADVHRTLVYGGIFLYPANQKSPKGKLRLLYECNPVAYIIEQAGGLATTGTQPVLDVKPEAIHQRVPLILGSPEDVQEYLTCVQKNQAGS
Kind of assay: MIDAS protein-metabolite interaction screen. The assay is classed as binding. The settings on record: significant PMI Q < 0.01. A digest of the protocol:
(§1)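 Purified protein is separated from a defined metabolite library by a semipermeable dialysis membrane that passes metabolites but not protein, then incubated to relative equilibrium. Protein is denatured and removed. Metabolites in both chambers are quantified by flow injection analysis–MS, with methods optimized for each pool. The between-chamber fold change is normalized and corrected for nonspecific interactions.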

In assay [2] the target is T2, FBP1 (Homo sapiens, UniProt P09467).
T2 sequence (P09467 1-338): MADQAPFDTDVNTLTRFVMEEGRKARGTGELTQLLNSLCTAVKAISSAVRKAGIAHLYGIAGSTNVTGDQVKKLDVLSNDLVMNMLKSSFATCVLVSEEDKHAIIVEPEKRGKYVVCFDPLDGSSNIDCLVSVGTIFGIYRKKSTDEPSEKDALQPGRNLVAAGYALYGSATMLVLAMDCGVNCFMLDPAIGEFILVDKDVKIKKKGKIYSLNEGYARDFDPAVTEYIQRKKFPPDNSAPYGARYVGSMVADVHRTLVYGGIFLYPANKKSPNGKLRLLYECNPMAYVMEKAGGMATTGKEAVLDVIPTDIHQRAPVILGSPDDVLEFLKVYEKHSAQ
Put plainly: MIDAS protein-metabolite interaction screen. The assay is classed as binding. The conditions noted are these: significant PMI Q < 0.01. A digest of the protocol: as §1

For assay [3], the target named is T3, phosphofructokinase (PFKP) (Homo sapiens, UniProt Q01813).
T3 sequence (Q01813 1-784): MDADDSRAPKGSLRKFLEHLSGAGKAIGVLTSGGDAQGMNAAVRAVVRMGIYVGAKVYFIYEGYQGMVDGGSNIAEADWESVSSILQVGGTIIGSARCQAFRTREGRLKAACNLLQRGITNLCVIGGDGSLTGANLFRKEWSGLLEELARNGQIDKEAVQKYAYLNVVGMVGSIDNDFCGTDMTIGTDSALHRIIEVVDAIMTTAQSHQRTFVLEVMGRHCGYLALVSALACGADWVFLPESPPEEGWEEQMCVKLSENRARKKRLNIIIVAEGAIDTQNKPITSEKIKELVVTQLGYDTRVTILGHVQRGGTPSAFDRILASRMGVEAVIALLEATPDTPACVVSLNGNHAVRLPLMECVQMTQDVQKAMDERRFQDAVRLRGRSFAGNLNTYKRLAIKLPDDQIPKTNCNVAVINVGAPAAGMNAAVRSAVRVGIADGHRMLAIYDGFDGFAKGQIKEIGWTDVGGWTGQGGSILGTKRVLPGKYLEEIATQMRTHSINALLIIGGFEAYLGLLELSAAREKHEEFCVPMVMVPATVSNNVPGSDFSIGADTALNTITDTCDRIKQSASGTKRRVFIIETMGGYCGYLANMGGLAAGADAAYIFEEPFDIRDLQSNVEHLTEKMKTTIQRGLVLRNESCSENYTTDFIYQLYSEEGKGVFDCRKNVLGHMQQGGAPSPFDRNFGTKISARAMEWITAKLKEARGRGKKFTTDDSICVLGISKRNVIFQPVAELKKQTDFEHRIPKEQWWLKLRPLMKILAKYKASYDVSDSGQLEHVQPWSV
Kind of assay: MIDAS protein-metabolite interaction screen. The format is binding. The settings on record: significant PMI Q < 0.01. A digest of the protocol:
as §1

For assay [4], the target named is T4, LDHA (Homo sapiens, UniProt P00338). Kind of assay: Differential scanning fluorimetry. The assay is classed as binding. Background: DSF heats the sample and reads unfolding from a dye or from intrinsic fluorescence.
The target of assay [5] is T5, LDHB (Homo sapiens, UniProt P07195). Put plainly: LDH enzyme activity assay. The assay is classed as biochemical. The conditions noted are these: in vitro. A digest of the protocol:
(§2)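 LDH isoform activity measured in vitro with test metabolites (adenosine nucleotides, CoA and acyl-CoAs) over a concentration range. IC50 is derived from the inhibition curves. Mode of inhibition is assessed against NAD and lactate.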

Assay [6] deals with T4, LDHA. Kind of assay: LDH enzyme activity assay. The format is biochemical. The conditions noted are these: for mode of LDHA inhibition: with respect to NAD and lactate. A digest of the protocol:
as §2

Assay [7] has as its target T5, LDHB. Kind of assay: Differential scanning fluorimetry. The assay is classed as binding.
In assay [8] the target is T5, LDHB. Put plainly: Binding to palmitoyl-CoA immobilized on agarose beads. A digest of the protocol: (§3)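 Pull-down of LDH protein on palmitoyl-CoA immobilized on agarose beads. Competition with free palmitoyl-CoA, with buffer alone or acetyl-CoA as comparators.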
The target in assay [9] is T4, LDHA. Described as above. A digest of the protocol: as §3
Assay [10] concerns the target T6, ENO2 (Homo sapiens, UniProt P09104). Put plainly: Differential scanning fluorimetry. The format is binding.
Assay [11] has as its target T7, ENO1 (Homo sapiens, UniProt P06733). Put plainly: Differential scanning fluorimetry. The assay is classed as binding.
Assay [12] has as its system enolase. Kind of assay: In vitro enolase activity. The assay is classed as biochemical, human.
For assay [13], the target named is T6, ENO2. Put plainly: MIDAS protein-metabolite interaction screen. The format is binding. The settings on record: significant PMI Q < 0.01. A digest of the protocol: as §1
The target in assay [14] is T7, ENO1. Put plainly: MIDAS protein-metabolite interaction screen. The conditions noted are these: significant PMI Q < 0.01. The assay is classed as binding. A digest of the protocol: as §1
Assay [15] concerns the target T8, fumarase (Homo sapiens, UniProt P07954).
T8 sequence (P07954 45-510): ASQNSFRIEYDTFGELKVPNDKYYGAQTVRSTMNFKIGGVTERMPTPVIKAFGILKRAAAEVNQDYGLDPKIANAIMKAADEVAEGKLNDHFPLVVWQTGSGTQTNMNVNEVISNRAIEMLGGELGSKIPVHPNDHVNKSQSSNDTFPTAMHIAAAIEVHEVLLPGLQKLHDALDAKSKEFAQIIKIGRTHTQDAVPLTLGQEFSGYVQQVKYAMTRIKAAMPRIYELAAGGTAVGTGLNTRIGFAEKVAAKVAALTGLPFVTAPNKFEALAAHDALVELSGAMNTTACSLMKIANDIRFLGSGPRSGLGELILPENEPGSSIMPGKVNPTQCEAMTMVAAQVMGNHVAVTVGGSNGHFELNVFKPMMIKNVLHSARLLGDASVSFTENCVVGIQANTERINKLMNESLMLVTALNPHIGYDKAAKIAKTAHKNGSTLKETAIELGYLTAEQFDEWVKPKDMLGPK
Put plainly: Differential scanning fluorimetry. The format is binding.

Assay [16] addresses T9, fumarase (FH) (Homo sapiens, UniProt P07954).
T9 sequence (P07954 45-510): T8 sequence (P07954 45-510)
Kind of assay: MIDAS protein-metabolite interaction screen. The assay is classed as binding. The settings on record: significant PMI Q < 0.01. A digest of the protocol:
as §1

Assay [17] has as its target T8, fumarase. Kind of assay: Fumarase kinetic assays. The assay is classed as biochemical.

T5 sequence (P07195 whole entry, canonical isoform): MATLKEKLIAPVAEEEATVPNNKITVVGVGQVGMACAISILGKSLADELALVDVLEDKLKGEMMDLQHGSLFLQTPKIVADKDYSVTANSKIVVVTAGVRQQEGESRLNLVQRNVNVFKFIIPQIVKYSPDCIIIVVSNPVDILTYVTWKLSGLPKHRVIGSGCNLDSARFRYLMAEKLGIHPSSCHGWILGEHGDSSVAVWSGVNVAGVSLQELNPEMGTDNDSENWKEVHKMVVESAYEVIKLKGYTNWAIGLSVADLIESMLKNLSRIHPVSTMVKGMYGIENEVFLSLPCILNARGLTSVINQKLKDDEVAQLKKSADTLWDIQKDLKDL
T6 sequence (P09104 whole entry): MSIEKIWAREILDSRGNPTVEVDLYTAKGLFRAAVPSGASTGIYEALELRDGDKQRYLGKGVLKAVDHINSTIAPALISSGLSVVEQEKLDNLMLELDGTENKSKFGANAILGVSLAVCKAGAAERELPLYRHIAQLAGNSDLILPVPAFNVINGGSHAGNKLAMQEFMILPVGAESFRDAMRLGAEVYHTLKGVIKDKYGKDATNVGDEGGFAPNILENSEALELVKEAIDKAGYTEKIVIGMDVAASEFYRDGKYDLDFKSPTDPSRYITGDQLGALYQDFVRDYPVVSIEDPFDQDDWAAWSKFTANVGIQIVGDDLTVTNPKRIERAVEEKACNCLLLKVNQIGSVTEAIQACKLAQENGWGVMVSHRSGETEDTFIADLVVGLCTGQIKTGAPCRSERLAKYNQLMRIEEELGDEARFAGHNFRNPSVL
T7 sequence (P06733 whole entry): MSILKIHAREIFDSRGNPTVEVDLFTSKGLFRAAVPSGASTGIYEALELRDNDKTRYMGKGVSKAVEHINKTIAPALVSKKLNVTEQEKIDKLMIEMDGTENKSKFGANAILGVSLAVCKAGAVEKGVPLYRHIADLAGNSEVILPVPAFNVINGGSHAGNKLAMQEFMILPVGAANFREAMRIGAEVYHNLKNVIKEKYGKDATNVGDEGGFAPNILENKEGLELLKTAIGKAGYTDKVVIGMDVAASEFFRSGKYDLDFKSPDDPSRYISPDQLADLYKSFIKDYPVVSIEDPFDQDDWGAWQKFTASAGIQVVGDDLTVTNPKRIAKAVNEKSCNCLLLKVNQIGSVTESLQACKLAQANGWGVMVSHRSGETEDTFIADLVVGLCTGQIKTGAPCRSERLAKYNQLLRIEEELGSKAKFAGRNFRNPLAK

Consider `N[C@H]1C(O)O[C@H](COP(=O)(O)O)[C@@H](O)[C@@H]1O` (some centres unmarked) [glucosamine-6-phosphate], for which the results for the MIDAS protein-metabolite interaction entry in assay [1] and in assay [2] were “only FBP1 showed an interaction” and “showed an interaction”, respectively.
As to `O=C(CO)[C@@H](O)[C@H](O)[C@H](O)[C@H](O)COP(=O)(O)O` [sedoheptulose-7-phosphate], in [3], the MIDAS protein-metabolite interaction result is given as “interacted”.
Regarding `Nc1ncnc2c1ncn2[C@@H]1O[C@H](COP(=O)(O)OP(=O)(O)OP(=O)(O)O)[C@@H](O)[C@H]1O` [ATP, adenosine triphosphate], the Kd in assay [4] amounted to 636 µM; in assay [7], 697 µM. In addition, the “inhibition of LDHB enzyme activity” value in assay [5] was “inhibited only the LDHA isoform”. Besides, the “mode of LDHA inhibition” value in [6] was “competitive”.
In the case of `CCCCCCCCCCCCCCCC(=O)SCCNC(=O)CCNC(=O)[C@H](O)C(C)(C)COP(=O)(O)OP(=O)(O)OC[C@H]1O[C@@H](n2cnc3c(N)ncnc32)[C@H](O)[C@@H]1OP(=O)(O)O` [C16:0-CoA, palmitoyl-CoA], the “protein species induced in DSF assay” value in assay [4] (LDHA, low-micromolar concentrations of ligand) is given as “thermolabile species”; in [7] (LDHB, low-micromolar concentrations of ligand), “thermostable species”. The “disruption of protein binding to immobilized palmitoyl-CoA by free competitor” value in assay [8] (agarose beads) and in assay [9] (agarose beads) was “disrupted” throughout. For the same compound, the “affinity of direct interaction” value in [8] (from DSF and bead binding) is on record as “low-micromolar affinity”; in assay [9] (from DSF and bead binding), “low-micromolar affinity”. This compound showed an IC50 in assay [6] (LDHA enzyme activity, acyl-CoAs) of around 1 µM. In addition, the “mode of LDHA inhibition” value in [6] is “noncompetitive”.
On to `O=P(O)(O)OC[C@H]1O[C@H](OP(=O)(O)OP(=O)(O)O)[C@H](O)[C@@H]1O` [PRPP, 5-phospho-D-ribose 1-diphosphate], for which the MIDAS protein-metabolite interaction entry in assay [1] and in assay [2] was “interacted” in each case.
As to `N[C@@H](COP(=O)(O)O)C(=O)O` [pSer, phosphoserine], the dissociation constant (Kd) in assay [10] was 1150 µM; in assay [11], 1380 µM. Further, in [12], the “inhibition of in vitro enolase activity” value is “only weakly inhibited”. Besides, the MIDAS protein-metabolite interaction result in assay [13] and in [14] was “most enriched metabolite” each time.
With `O=C(COP(=O)(O)O)[C@@H](O)[C@H](O)[C@H](O)COP(=O)(O)O` [fructose 1,6-bisphosphate], the MIDAS protein-metabolite interaction result in [3] is “interacted”.
In turn, `NC(CP(=O)(O)O)C(=O)O` (centres unmarked) [AP-3, 2-amino-3-phosphonopropionic acid] had a Kd in assay [15] of 980 µM. Moreover, in [16], the MIDAS protein-metabolite interaction result is listed as “putative interactor”. For the same compound, the “inhibition of fumarase, mode” value in assay [17] is on record as “competitively inhibited”.
